For one assay, the system named is CB1R and CB2R. As to the kind of experiment: Competition for [3H]CP55940 binding in HEK293 cell membranes. As to conditions: HEK293 cell membranes without heterologous CB1R/CB2R. Set-up: species or system human.
The target of another assay is human CB2R (Homo sapiens, UniProt P34972). Nature of the assay: CB2R internalization in HEK293 cells stably expressing HA-tagged CB2R. The format is cell-based. As to conditions: AI compounds tested at 3 μM. Put shortly:
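HA-tagged human CB2R was expressed heterologously in cultured HEK293 cells. Test compound was given at 3 μM, with or without the CB2R antagonist AM630 at 1 μM; CP55940 at 1 μM served as the positive control. Internalization was expressed as % of vehicle control. Mean ± SEM of 3–5 independent experiments; one-way ANOVA with Bonferroni post-test.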

In a further assay the test system is mouse CB2R. Conditions: cited from earlier work.
A further assay addresses human CB1R (Homo sapiens, UniProt P21554). Nature of the assay: CB1R internalization in HEK293 cells stably expressing HA-tagged CB1R. It is filed as cell-based. Conditions: AI compounds tested at 3 μM. Put shortly: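 Human CB1R carrying an HA tag was expressed in cultured HEK293 cells. Test compound was applied at 3 μM, with CP55940 at 1 μM as the positive control. Internalization was read as % of vehicle control. Data are mean ± SEM of 3–5 independent experiments, compared by one-way ANOVA with Bonferroni post-test.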

The subject of assay [1] is AI-sensitive GPCRs. As to the kind of experiment: Competition for [3H]WIN55212-2 binding in HEK293 cell membranes. Set-up: species or system human. The gist of the method: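 P2 membrane fractions were prepared from independent HEK293 cultures, which lack CB1R and CB2R. Membranes were incubated with [³H]WIN55212-2 and increasing concentrations of test compound, and specific binding was measured by filtration. Nonspecific binding was defined with 1 μM unlabelled WIN55212-2.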

The test system of assay [2] is AI-sensitive GPCRs. As to the kind of experiment: [35S]GTPγS binding in HEK293 cell membranes. It is filed as biochemical, human. Conditions: for [35S]GTPγS response after pertussis toxin: PTX 100 ng/ml pretreatment of HEK293 cells for 20 h. A general note: Binding of GTPγS marks nucleotide exchange on a G protein.
Where [3] appears, read: read-out: KiHigh (AIHigh binding sites), high affinity site.

We go through 23 compounds from paper PMC10917149 (European journal of medicinal chemistry, 2023).

“Also recorded” adds a separate entry of the source. Read-outs that look alike come from different tables or passages of the source.

Chain of human CB1R (P21554 whole entry): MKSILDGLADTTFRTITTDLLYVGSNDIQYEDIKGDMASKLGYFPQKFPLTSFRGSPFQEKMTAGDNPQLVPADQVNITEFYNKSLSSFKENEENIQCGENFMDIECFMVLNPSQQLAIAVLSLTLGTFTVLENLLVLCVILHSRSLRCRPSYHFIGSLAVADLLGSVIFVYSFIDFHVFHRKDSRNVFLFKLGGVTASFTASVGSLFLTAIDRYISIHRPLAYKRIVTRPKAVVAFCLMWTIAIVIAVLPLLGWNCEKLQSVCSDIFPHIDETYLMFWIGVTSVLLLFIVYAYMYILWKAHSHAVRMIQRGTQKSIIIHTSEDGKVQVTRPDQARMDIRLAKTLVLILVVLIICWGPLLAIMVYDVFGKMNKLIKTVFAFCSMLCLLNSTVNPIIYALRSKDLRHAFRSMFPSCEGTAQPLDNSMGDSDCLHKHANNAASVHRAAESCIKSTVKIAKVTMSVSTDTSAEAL
Chain of human CB2R (P34972 whole entry): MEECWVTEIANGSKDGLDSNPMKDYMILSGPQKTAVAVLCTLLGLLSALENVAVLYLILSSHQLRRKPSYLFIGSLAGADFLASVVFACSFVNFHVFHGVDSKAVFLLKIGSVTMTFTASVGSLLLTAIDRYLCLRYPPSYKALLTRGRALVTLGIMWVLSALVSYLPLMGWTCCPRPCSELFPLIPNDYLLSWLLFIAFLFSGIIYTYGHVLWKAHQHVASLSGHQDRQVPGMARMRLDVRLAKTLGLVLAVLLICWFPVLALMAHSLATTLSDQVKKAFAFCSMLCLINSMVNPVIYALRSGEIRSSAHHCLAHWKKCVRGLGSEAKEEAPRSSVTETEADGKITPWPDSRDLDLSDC

Consider `CCCCCCC(C)(C)c1ccc([C@@H]2C[C@H](O)CC[C@H]2CCCO)c(O)c1` [CP55940], for which the “competition for [3H]CP55940 binding (in words)” value in the assay with CB1R and CB2R is “failed to compete”.
For `Cc1ccc(C(=O)c2c(C)n(CCN3CCOCC3)c3ccccc23)c2ccccc12` [Compound 2], the “CB2R internalization (in words)” value on human CB2R is recorded as “stimulated significant CB2R internalization; also recorded: activate”. Further, the “activation of mouse CB2R measured by receptor internalization” value (“activation of mouse CB2R measured” below) in the assay with mouse CB2R was “do not activate”. Besides, the “CB1R internalization (in words)” value on human CB1R is recorded as “retained significant activity; also recorded: stimulate significant CB1R internalization”. The “manner of competition for [3H]WIN55212-2 binding (biphasic / monophasic)” value (shortened to “manner of competition … (biphasic / monophasic)”) with AI-sensitive GPCRs [1] is reported as “biphasic”. Moreover, the Ki with AI-sensitive GPCRs [1] (setting [3]) was found to be 0.8 nM.
Turning to `Cc1ccc(C(=O)c2c3n(c4ccccc24)CCCC3)c2ccccc12` [Compound 4], at human CB2R, the “CB2R internalization (in words)” value is “stimulated significant CB2R internalization; also recorded: activate”. Moreover, the “activation of mouse CB2R measured” value in the assay with mouse CB2R is on record as “do not activate”. In addition, the “CB1R internalization (in words)” value on human CB1R is on record as “retained significant activity; also recorded: stimulate significant CB1R internalization”. Besides, the “manner of competition … (biphasic / monophasic)” value in the assay with AI-sensitive GPCRs [1] was “biphasic”.
`Cc1ccc(C(=O)c2c(C)n(CC(F)(F)F)c3ccccc23)c2ccccc12` [Compound 5]: the “CB2R internalization (in words)” value at human CB2R is “stimulated significant CB2R internalization; also recorded: activate”. In addition, the “activation of mouse CB2R measured” value in the assay on mouse CB2R is “do not activate”. In addition, the “CB1R internalization (in words)” value at human CB1R is “inactive”.
`COc1ccc2c(c1)c(C(=O)c1ccc(C)c3ccccc13)c(C)n2CCN1CCOCC1` [Compound 7]: the “competition for [3H]WIN55212-2 binding (in words)” value with AI-sensitive GPCRs [1] is “inactive; also recorded: loss of binding”.
Regarding `COc1ccc2c(C(=O)c3ccc(C)c4ccccc34)c(C)n(CCN3CCOCC3)c2c1` [Compound 8], the “stimulation of [35S]GTPγS binding (in words)” value (shortened to “stimulation”) in the assay on AI-sensitive GPCRs [2] was “increase”.
`Cc1ccc(C(=O)c2c(C)n(CCN3CCOCC3)c3ccc(Cl)cc23)c2ccccc12` [Compound 9]: the “manner of competition … (biphasic / monophasic)” value with AI-sensitive GPCRs [1] was “biphasic”. In addition, the Ki was determined as 10 nM in the assay with AI-sensitive GPCRs [1] (setting [3]) and 2300 nM in the assay with AI-sensitive GPCRs [1] (read-out: KiLow (AILow binding sites), low affinity site).
For the compound `Cc1ccc(C(=O)c2c(C)n(CCN3CCOCC3)c3cc(Cl)ccc23)c2ccccc12` [Compound 10], in the assay on AI-sensitive GPCRs [2], the “stimulation” value is reported as “increase” and the “[35S]GTPγS response after pertussis toxin” value is “pertussis toxin-sensitive”. Besides, the “KiLow (AILow binding sites)” value in the assay on AI-sensitive GPCRs [1] (low affinity site) is “undetectable”.
As to `Cc1ccc(C(=O)c2c(C)n(CCN3CCOCC3)c3cc(Cl)cc(Cl)c23)c2ccccc12` [Compound 11], the “competition for [3H]WIN55212-2 binding (in words)” value with AI-sensitive GPCRs [1] was “inactive”. Moreover, the “binding at 1 μM” value with AI-sensitive GPCRs [1] (at 1 μM) was “no measurable binding”.
Regarding `Cc1ccc(C(=O)c2c(C)n(CCN3CCOCC3)c3ncccc23)c2ccccc12` [Compound 12], the “CB2R internalization (in words)” value on human CB2R is “stimulated significant CB2R internalization; also recorded: activate”. For the same compound, in the assay with AI-sensitive GPCRs [2], the “stimulation” value is given as “increase” and the “[35S]GTPγS response after pertussis toxin” value was “pertussis toxin-sensitive”. Also, in the assay with mouse CB2R, the “activation of mouse CB2R measured” value was “do not activate”. Moreover, the “CB1R internalization (in words)” value at human CB1R is “retained significant activity; also recorded: stimulate significant CB1R internalization”. In the assay on AI-sensitive GPCRs [1], the “enhanced activity at AIHigh versus AILow” value is given as ~ 1000 fold and the “manner of competition … (biphasic / monophasic)” value is “biphasic”. In addition, the Ki with AI-sensitive GPCRs [1] (setting [3]) came to 0.4 nM.
On to `Cc1ccc(C(=O)c2c(C)n(CCN3CCOCC3)c3cnccc23)c2ccccc12` [Compound 13], for which the “manner of competition … (biphasic / monophasic)” value in the assay with AI-sensitive GPCRs [1] is recorded as “biphasic”. In the assay with AI-sensitive GPCRs [1] (setting [3]), the Ki is 5.8 nM.
Consider `CCn1c(C)c(C(=O)c2ccc(OC)cc2)c2ccccc21` [Compound 14], for which the “competition for [3H]WIN55212-2 binding (in words)” value with AI-sensitive GPCRs [1] is “inactive”.
On to `C1=C(CCN2CCOCC2)c2ccccc2/C1=C\c1cccc2ccccc12` [Compound 31, reference compound], for which, in the assay with AI-sensitive GPCRs [2], the “stimulation” value is reported as “stimulated”. For the same compound, the “competition for [3H]WIN55212-2 binding (in words)” value with AI-sensitive GPCRs [1] is “compete”.
For the compound `C1=C(CCN2CCOCC2)c2ccccc2/C1=C/c1cccc2ccccc12` [Compound 32, reference compound], the “competition for [3H]WIN55212-2 binding (in words)” value in the assay with AI-sensitive GPCRs [1] was “weakly competes”.
For `CC1=C(CCN2CCOCC2)c2ccccc2/C1=C\c1cccc2ccccc12` [Compound 33, reference compound], in the assay with AI-sensitive GPCRs [2], the “stimulation” value is listed as “stimulated”. Also, in the assay on AI-sensitive GPCRs [1], the “competition for [3H]WIN55212-2 binding (in words)” value is on record as “compete”.
For the compound `CC1=C(CCN2CCOCC2)c2ccccc2/C1=C/c1cccc2ccccc12` [Compound 34, reference compound], the “competition for [3H]WIN55212-2 binding (in words)” value in the assay with AI-sensitive GPCRs [1] is “does not compete; also recorded: no significant competition”.
`Cc1c(C(=O)c2cccc3ccccc23)c2ccccc2n1C` [JWH-042, reference compound]: the “manner of competition … (biphasic / monophasic)” value in the assay on AI-sensitive GPCRs [1] was “biphasic”.
With `Cc1ccc(C(=O)c2c(C)n(C)c3ccccc23)c2ccccc12` [JWH-450, reference compound], the “manner of competition … (biphasic / monophasic)” value in the assay on AI-sensitive GPCRs [1] is recorded as “biphasic”.
On to `CCn1c(C)c(C(=O)c2ccc(C)c3ccccc23)c2ccccc21` [JWH-451, reference compound], for which the “CB2R internalization (in words)” value on human CB2R is recorded as “stimulated significant CB2R internalization; also recorded: activate”. In the assay on AI-sensitive GPCRs [2], the “stimulation” value is given as “increases” and the “[35S]GTPγS response after pertussis toxin” value was “significantly reduced”. In addition, the “[35S]GTPγS response in presence of CB1R and CB2R antagonists” value in the assay with AI-sensitive GPCRs [2] (SR141617 (1 μM) and SR144528 (1 μM)) was “insensitive; also recorded: not affected”. In addition, the “activation of mouse CB2R measured” value with mouse CB2R was “do not activate”. Also, at human CB1R, the “CB1R internalization (in words)” value was “inactive”. The “manner of competition … (biphasic / monophasic)” value in the assay with AI-sensitive GPCRs [1] was “biphasic”. Also, the Ki in the assay on AI-sensitive GPCRs [1] (setting [3]) was 1.5 nM.
Take `Cc1c(C(=O)NN2CCCCC2)nn(-c2ccc(Cl)cc2Cl)c1-c1ccc(Cl)cc1` [SR141617]: the “competition for [3H]CP55940 binding (in words)” value with CB1R and CB2R is “failed to compete”.
Take `Cc1c(C(=O)c2cccc3ccccc23)c2cccc3c2n1[C@@H](CN1CCOCC1)CO3` [WIN55212-2, reference compound]: the “manner of competition … (biphasic / monophasic)” value with AI-sensitive GPCRs [1] is “biphasic”. The Ki came out at 0.043 nM in the assay on AI-sensitive GPCRs [1] (read-out: KiHigh, high affinity site of biphasic competition curve) and 7.2 nM with AI-sensitive GPCRs [1] (read-out: KiLow, low affinity site of biphasic competition curve).
For the compound `Cc1c(C(=O)c2cccc3ccccc23)c2cccc3c2n1[C@H](CN1CCOCC1)CO3` [WIN55212–3, reference compound], in the assay on AI-sensitive GPCRs [1], the “competition for [3H]WIN55212-2 binding (in words)” value was “absence of competition”.
In the case of SR144528, in the assay with CB1R and CB2R, the “competition for [3H]CP55940 binding (in words)” value was “failed to compete”.
